The source of these data is article PMC8799877 (Acta Pharmaceutica Sinica. B, 2021).

In data set [1] the target is BRD4(2) (Homo sapiens, UniProt O60885). The data set is described as follows: HTRF bromodomain binding assay, BRD4.
For data set [2], the target named is BRD4(1) (Homo sapiens, UniProt O60885). Put plainly: HTRF bromodomain binding assay, BRD4. In general terms: TR-FRET usually uses a lanthanide donor and a delayed reading to cut background.
Data set [3] in a line: MTT cytotoxicity / cell viability in NRCFs. The note with it: Sprague-Dawley, rat, primary neonatal rat cardiac fibroblasts (NRCFs). The class given is cell-based.
Data set [4] can be described thus: MTT cytotoxicity / cell viability in NRCMs. To be noted: Sprague-Dawley, rat, primary neonatal rat cardiac myocytes (NRCMs). The class given is cell-based.
Data set [5] deals with BRD4 (Rattus norvegicus, UniProt A0A8I6A216). The data set is described as follows: Cellular thermal shift assay. The note with it: NRCFs, 10 μmol/L, 4 h, heated from 43 to 61 °C. In kind it is cell-based.
The nature of data set [6]: In vivo pharmacokinetic study. Further details: species or system male Sprague-Dawley rats. To be noted: for CL_F_pred / Vz_F_pred: rats. Summed up: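 Male SD rats (n = 3) dosed iv at 2 mg/kg or orally at 10 mg/kg. Plasma separated by centrifugation at 4 °C, 6000 rpm, 8 min, and analysed by LC–MS. Parameters reported as mean ± SD.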
The subject of data set [7] is NRCFs. The data set is described as follows: Ang II-induced cardiac fibroblast activation. The class given is cell-based, rat. The note with it: immunofluorescent staining. A digest of the protocol:
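Treated neonatal rat cardiac fibroblasts fixed in 4% paraformaldehyde overnight, permeabilised with 0.1% Triton X-100 10 min, blocked in 5% BSA 20 min. Anti-α-SMA (1:300) at 4 °C overnight, then Alexa Fluor 488 goat anti-rabbit IgG (1:200) 2 h in the dark, DAPI 15 min. Imaged by laser confocal microscopy; n = 3.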

Data set [8] relates to NRCFs. Put plainly: Wound scratch migration assay. In kind it is cell-based, rat. To be noted: C-34 1 μmol/L or JQ1 0.2 μmol/L, Ang II 12 or 24 h.
The test system of data set [9] is TGF-β1/Smad2/3 signaling pathway. Put plainly: Ang II-induced TGF-β1/Smad2/3 signaling in NRCFs. To be noted: pretreatment, Western blot. In kind it is cell-based, rat. Summed up:
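Fibroblasts from hearts of 1–3-day-old neonatal SD rats: trypsin (0.8 mg/mL, 4 °C overnight), then collagenase II (0.8 mg/mL), 2 h differential plating. Treated cells lysed in RIPA, protein by BCA, 10% SDS-PAGE, nitrocellulose, 5% nonfat milk block 2 h, primary antibodies 4 °C overnight, secondary 1:10,000 2 h, chemiluminescence, densitometry.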
On the technique in general: Immunoblotting shows a protein as a band on a membrane.

The test system of data set [10] is MV4-11 and RS411 acute leukemia xenograft models. The note with it: 5 mg/kg; cited from earlier work.
The mark [11] stands for this setting: male, Sprague-Dawley, rat, plasma, iv, 2 mg/kg.
[12] abbreviates: male, Sprague-Dawley, rat, plasma, po, 10 mg/kg.

On to `NS(=O)(=O)c1ccc(Nc2nc(-c3ccc(F)cc3)c3ccccc3n2)cc1` [Compound 28], for which the IC50 (usually the concentration that inhibits the measured activity by half) in data set [1] stood at 0.242 ± 0.049 µM. The IC50 in data set [2] came to 0.286 ± 0.046 µM. Moreover, the IC50 at 24 h in [3] was found to be 48.2 ± 1.68 µM. Further, in data set [4], the midpoint of inhibition, the IC50 at 24 h, lay at 19.1 ± 1.4 µM. For the same compound, the “BRD4 thermal stabilization (CETSA, Western blot)” value in data set [5] was “could efficiently stabilize BRD4 from 43 to 61 °C”. Also, in data set [6] (setting [11]), the AUC(0-inf) (in general, the area under the concentration-time curve extrapolated to infinity) came to 7130 ng·h/mL; the AUC(0-t) – broadly, the area under the concentration-time curve up to a stated or last time point – was determined as 7100 ng·h/mL; the Cmax (as a rule, the highest concentration seen after dosing) is 2820 ng/mL; the MRT last (in general, a mean duration of stay, worked out from the concentration-time curve) was found to be 3.46 h. For the same compound, in [6] (setting [11]), the half-life (commonly the time needed for the level to fall by half in the phase considered) was 3.13 h. Besides, the bioavailability (usually the share of a dose that reaches the circulation, judged against a reference dose that is usually intravenous) in data set [6] (male, Sprague-Dawley, rat, plasma, oral, 10 mg/kg) was 43.1%. In [6] (setting [12]), the AUC(0-inf) turned out to be 15400 ng·h/mL, the AUC(0-t) was determined as 15300 ng·h/mL, the highest level (Cmax) was 2170 ng/mL and the MRT last worked out at 4.27 h. Besides, in data set [6] (setting [12]), the Tmax (commonly the time from dosing to the highest level) worked out at 2.67 h and the half-life was 1.77 h. In data set [6] (iv 2 mg/kg), this compound registered a CL_F_pred of 4.67 mL/min/kg and a Vz_F_pred of 1.27 L/kg. In data set [6] (po 10 mg/kg), the CL_F_pred is 12 mL/min/kg and the Vz_F_pred stood at 1.77 L/kg.

For the compound `Cc1sc2c(c1C)C(c1ccc(Cl)cc1)=N[C@@H](CC(=O)OC(C)(C)C)c1nnc(C)n1-2` [JQ1], in data set [5], the “BRD4 thermal stabilization (CETSA, Western blot)” value was “in close accordance with that obtained for JQ1”. The “α-SMA fluorescence intensity after Ang II stimulation” value in [7] is “this effect was reversed”. Moreover, the “Ang II-induced cell migration (wound scratch assay)” value in data set [8] is reported as “effectively inhibited the enhanced cell migration induced by Ang II”. Also, the “Ang II-induced upregulation of TGF-β1, p-Smad2 and p-Smad3” value in [9] was “comparable to those by JQ1 treatment”.

In the case of `Cc1nnc2n1-c1sc(C#Cc3cnn(CCCC#Cc4cccc5c4CN(C4CCC(=O)NC4=O)C5=O)c3)c(Cc3ccccc3)c1COC2` (centres unmarked) [QCA570], the tumor regression result in data set [10] is “complete and long-lasting tumor regression”.
